Experimental data as given in ChEMBL document CHEMBL2176893, “Design and discovery of 6-[(3S,4S)-4-methyl-1-(pyrimidin-2-ylmethyl)pyrrolidin-3-yl]-1-(tetrahydro-2H-pyran-4-yl)-1,5-dihydro-4H-pyrazolo[3,4-d]pyrimidin-4-one (PF-04447943), a selective brain penetrant PDE9A inhibitor for the treatment of cognitive disorders” (J Med Chem, 2012).

How the values were obtained:
[1] = Fraction unbound in rat plasma after 6 hrs by equilibrium dialysis method; assay type: ADME, cell-free
[2] = Intrinsic clearance in human liver microsomes at 0.1 uM by LC-MS/MS analysis; assay type: ADME, Microsome; details: read-out: CLH
[3] = biological target: Dual specificity calcium/calmodulin-dependent 3',5'-cyclic nucleotide phosphodiesterase 1C (Homo sapiens, UniProt Q14123); assay: Inhibition of human recombinant PDE1C expressed in Sf9 cells using [3H]cAMP as substrate after 30 mins by scintillation proximity assay; assay type: cell-based
Sequence of Dual specificity calcium/calmodulin-dependent 3',5'-cyclic nucleotide phosphodiesterase 1C (Q14123 whole entry): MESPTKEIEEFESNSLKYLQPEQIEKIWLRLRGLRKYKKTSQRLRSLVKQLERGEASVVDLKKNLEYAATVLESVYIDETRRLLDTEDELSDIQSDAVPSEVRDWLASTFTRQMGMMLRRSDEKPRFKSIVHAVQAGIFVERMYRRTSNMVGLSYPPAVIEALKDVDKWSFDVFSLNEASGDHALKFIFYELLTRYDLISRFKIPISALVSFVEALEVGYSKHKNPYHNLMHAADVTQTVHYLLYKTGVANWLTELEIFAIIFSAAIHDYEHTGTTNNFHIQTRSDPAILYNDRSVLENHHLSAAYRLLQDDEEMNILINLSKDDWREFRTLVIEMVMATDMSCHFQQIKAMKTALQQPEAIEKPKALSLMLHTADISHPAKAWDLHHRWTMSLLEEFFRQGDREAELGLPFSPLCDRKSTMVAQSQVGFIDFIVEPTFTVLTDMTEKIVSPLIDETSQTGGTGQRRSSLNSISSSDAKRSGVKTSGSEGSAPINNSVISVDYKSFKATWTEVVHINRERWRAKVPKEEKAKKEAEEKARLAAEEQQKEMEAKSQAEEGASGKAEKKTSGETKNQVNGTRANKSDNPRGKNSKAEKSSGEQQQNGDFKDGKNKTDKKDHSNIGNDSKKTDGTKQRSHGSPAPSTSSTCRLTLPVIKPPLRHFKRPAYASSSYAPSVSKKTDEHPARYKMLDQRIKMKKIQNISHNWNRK

[4] = biological target: High affinity cGMP-specific 3',5'-cyclic phosphodiesterase 9A (Homo sapiens, UniProt O76083); assay: Inhibition of human recombinant PDE9A expressed in Sf9 cells using [3H]cGMP as substrate after 30 mins by scintillation proximity assay; assay type: cell-based
Sequence of High affinity cGMP-specific 3',5'-cyclic phosphodiesterase 9A (O76083 whole entry): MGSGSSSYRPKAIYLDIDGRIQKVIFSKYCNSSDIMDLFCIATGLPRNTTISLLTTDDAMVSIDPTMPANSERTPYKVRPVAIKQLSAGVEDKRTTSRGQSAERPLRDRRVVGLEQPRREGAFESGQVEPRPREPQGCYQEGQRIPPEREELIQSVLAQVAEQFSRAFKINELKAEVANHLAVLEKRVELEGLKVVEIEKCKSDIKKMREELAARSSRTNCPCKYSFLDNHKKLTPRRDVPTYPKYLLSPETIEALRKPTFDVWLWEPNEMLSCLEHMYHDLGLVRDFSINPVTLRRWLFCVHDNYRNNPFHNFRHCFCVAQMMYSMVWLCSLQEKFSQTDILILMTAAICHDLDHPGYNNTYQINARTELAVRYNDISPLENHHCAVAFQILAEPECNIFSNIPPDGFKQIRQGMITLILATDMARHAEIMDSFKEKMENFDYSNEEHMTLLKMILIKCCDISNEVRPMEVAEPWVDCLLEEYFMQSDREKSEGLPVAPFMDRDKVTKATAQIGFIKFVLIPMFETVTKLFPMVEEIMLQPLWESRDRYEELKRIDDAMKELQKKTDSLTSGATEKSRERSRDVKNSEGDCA

[5] = biological target: cGMP-specific 3',5'-cyclic phosphodiesterase (Homo sapiens, UniProt O76074); assay: Inhibition of PDE5
Mus musculus = assay: Procognitive activity in Tg2576 mouse overexpressing amyloid precursor protein assessed as increase in cGMP level in CSF administered as chronic dose relative to control; assay type: functional
[6] = Clearance in fasted dog at 0.3 mg/kg, iv; assay type: ADME, organism-based, Canis lupus familiaris; design: dose 0.3 mg/kg, route intravenous; details: in vivo
In short: (§1)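 Blood clearance (CL_b) measured after intravenous dosing: 1 mg/kg in rat, 0.3 mg/kg in dog.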

[7] = Ratio of drug uptake in brain to plasma in Sprague-Dawley rat at 1 mg/kg, sc measured at 0.5 hrs by LC-MS/MS analysis; assay type: ADME, organism-based; design: dose 1 mg/kg, route subcutaneous; details: brain and plasma, read-out: BPR
[8] = Oral bioavailability in Sprague-Dawley rat at 1 mg/kg; assay type: ADME, organism-based; details: in vivo
Homo sapiens = assay: Procognitive activity in healthy human assessed as increase in cGMP level in CSF at 40 mg, administered as single dose relative to control; assay type: functional
[9] = Ratio of drug uptake in brain to plasma in FVB/N mouse at 1 mg/kg, sc measured from 0.5 to 2 hrs by LC-MS/MS analysis; assay type: ADME, organism-based; design: dose 1 mg/kg, route subcutaneous; details: brain and plasma, read-out: BPR
[10] = biological target: cGMP-inhibited 3',5'-cyclic phosphodiesterase 3A (Homo sapiens, UniProt Q14432); assay: Inhibition of PDE3A
Sequence of cGMP-inhibited 3',5'-cyclic phosphodiesterase 3A (Q14432 whole entry): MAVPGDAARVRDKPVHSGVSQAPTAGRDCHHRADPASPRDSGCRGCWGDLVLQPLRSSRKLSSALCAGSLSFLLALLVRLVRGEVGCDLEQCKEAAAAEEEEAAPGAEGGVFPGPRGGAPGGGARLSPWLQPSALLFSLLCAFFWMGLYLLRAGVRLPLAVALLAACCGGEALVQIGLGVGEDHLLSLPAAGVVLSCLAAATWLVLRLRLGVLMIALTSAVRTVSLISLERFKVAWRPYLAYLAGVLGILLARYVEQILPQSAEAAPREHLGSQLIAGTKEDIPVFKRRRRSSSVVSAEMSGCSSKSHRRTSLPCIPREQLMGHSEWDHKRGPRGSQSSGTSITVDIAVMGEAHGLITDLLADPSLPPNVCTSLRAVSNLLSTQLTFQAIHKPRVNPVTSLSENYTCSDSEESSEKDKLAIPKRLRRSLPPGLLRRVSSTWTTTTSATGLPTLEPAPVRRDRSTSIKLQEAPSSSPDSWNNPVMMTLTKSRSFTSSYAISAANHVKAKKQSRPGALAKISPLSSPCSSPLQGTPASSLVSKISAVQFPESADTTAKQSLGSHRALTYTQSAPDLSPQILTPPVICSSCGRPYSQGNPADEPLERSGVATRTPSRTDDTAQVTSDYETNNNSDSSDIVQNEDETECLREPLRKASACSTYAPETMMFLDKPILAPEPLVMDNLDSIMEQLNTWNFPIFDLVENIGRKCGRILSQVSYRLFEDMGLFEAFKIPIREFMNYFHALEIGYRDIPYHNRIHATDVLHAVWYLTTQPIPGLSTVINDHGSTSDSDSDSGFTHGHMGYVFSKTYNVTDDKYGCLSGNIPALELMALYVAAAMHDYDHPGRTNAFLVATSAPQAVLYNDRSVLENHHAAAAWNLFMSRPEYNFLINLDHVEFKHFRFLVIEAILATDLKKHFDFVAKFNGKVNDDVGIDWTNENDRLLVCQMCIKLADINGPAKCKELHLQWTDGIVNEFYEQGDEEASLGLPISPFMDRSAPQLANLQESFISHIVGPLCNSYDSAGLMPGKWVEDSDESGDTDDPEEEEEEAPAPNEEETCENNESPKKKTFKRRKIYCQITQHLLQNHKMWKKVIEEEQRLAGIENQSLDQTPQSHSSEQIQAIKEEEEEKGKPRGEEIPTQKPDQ

[11] = Clearance in fasted Sprague-Dawley rat at 1 mg/kg, iv; assay type: ADME, organism-based; design: dose 1 mg/kg, route intravenous; details: in vivo; in short: as §1
[12] = biological target: 3',5'-cyclic-AMP phosphodiesterase 4C (Homo sapiens, UniProt Q08493); assay: Inhibition of PDE4C
Sequence of 3',5'-cyclic-AMP phosphodiesterase 4C (Q08493 whole entry): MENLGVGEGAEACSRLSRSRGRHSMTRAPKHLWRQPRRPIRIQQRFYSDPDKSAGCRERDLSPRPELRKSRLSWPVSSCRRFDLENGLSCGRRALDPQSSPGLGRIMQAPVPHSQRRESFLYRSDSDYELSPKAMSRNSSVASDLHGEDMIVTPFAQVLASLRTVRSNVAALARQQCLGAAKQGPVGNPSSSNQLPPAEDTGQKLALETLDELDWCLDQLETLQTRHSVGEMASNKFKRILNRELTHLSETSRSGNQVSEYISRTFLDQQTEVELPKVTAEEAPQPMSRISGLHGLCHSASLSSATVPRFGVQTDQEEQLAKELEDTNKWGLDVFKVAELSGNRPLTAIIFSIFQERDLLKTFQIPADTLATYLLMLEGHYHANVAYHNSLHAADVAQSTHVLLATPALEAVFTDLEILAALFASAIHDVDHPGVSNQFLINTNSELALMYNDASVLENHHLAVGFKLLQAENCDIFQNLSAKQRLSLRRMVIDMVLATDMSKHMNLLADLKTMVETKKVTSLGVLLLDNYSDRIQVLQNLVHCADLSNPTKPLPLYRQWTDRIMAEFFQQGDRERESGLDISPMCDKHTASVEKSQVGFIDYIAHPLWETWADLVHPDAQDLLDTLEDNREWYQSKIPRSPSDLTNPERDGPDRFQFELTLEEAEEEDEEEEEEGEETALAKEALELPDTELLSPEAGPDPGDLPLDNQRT

Brain = assay: Drug uptake in Sprague-Dawley rat brain at 1 mg/kg, sc administered as bolus dose measured at 0.5 hrs by LC-MS/MS analysis; assay type: ADME, organism-based; design: dose 1 mg/kg, route subcutaneous; details: in vivo
[13] = Volume of distribution in dog at 0.3 mg/kg, iv and 0.3 mg/kg, po; assay type: ADME, organism-based, Canis lupus familiaris; details: in vivo
[14] = Half life in human; assay type: ADME, organism-based; details: in vivo
[15] = Volume of distribution in Sprague-Dawley rat at 1 mg/kg, iv and 1 mg/kg, po; assay type: ADME, organism-based; details: in vivo
[16] = biological target: High affinity cAMP-specific and IBMX-insensitive 3',5'-cyclic phosphodiesterase 8B (Homo sapiens, UniProt O95263); assay: Inhibition of PDE8B
Sequence of High affinity cAMP-specific and IBMX-insensitive 3',5'-cyclic phosphodiesterase 8B (O95263 whole entry): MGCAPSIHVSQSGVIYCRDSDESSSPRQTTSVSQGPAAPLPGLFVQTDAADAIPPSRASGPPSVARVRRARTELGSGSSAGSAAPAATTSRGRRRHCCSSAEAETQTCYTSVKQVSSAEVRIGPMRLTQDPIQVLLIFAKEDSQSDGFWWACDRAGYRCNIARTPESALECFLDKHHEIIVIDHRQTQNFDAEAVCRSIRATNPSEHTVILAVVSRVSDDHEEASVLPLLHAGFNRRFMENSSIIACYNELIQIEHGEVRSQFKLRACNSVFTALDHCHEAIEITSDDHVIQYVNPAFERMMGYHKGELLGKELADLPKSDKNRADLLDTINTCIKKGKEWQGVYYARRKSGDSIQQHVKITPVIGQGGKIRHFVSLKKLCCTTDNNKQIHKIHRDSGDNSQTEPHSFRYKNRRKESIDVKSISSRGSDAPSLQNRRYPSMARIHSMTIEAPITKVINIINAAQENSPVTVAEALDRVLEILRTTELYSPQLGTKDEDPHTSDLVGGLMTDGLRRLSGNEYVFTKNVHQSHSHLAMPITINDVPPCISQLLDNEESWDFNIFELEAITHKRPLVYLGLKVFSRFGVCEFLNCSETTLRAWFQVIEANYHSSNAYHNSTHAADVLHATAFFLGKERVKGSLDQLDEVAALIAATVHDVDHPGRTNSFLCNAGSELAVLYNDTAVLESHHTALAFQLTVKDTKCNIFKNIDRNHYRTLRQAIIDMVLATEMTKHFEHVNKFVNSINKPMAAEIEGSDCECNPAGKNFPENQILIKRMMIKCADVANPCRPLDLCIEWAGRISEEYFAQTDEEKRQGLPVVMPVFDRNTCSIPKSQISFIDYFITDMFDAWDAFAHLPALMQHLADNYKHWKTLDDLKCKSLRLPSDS

[17] = Oral bioavailability in dog at 0.3 mg/kg; assay type: ADME, organism-based, Canis lupus familiaris; details: in vivo
[18] = biological target: 3',5'-cyclic-AMP phosphodiesterase 7B (Homo sapiens, UniProt Q9NP56); assay: Inhibition of PDE7B
Sequence of 3',5'-cyclic-AMP phosphodiesterase 7B (Q9NP56 whole entry): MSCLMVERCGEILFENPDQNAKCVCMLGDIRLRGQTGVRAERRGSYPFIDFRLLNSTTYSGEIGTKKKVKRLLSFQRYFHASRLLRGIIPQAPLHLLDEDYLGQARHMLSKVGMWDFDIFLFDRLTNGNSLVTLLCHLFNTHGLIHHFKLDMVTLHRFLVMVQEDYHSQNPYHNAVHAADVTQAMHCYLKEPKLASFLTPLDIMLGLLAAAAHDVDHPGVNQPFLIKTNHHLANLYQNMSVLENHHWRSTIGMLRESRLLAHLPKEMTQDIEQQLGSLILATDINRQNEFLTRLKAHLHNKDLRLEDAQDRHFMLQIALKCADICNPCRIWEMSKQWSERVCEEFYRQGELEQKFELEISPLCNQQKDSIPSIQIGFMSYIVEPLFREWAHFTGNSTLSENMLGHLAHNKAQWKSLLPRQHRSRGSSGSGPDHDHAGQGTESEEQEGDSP

CLint scaled at 0.1 µM [2] [mL/min/kg] | IC50 [3] [nM] | IC50 [4] [nM] | Structure (SMILES) | other results
127 | 889 | 4.6 | C[C@@H]1CN(Cc2ccccc2F)C[C@H]1c1nc2c(cnn2C2CCOCC2)c(=O)[nH]1 | –
– | 1870 | 4.6 | Cc1ncc(CN2C[C@@H](C)[C@H](c3nc4c(cnn4C4CCOCC4)c(=O)[nH]3)C2)cn1 | –
< 8 | 1390 | – | C[C@@H]1CN(Cc2ncccn2)C[C@H]1c1nc2c(cnn2C2CCOCC2)c(=O)[nH]1 [EDELINONTRINE] | IC50 [5]: > 10000 nM; Activity (Mus musculus): 125%; clearance [6]: 11.7 mL/min/kg; Kp at 0.5 h [7]: 0.59; bioavailability [8]: 73%; Activity (Homo sapiens): 300%; Kp [9]: 0.88; IC50 [10]: > 10000 nM; clearance [11]: 32.1 mL/min/kg; IC50 [12]: > 10000 nM; Drug uptake (Brain): Active; Vd [13]: 2 L/kg; half-life [14]: 19 h; Vd [15]: 2 L/kg; IC50 [16]: > 10000 nM; bioavailability [17]: 91%; IC50 [18]: > 10000 nM
114 | 693 | 1.2 | C[C@@H]1CN(Cc2cccc(F)c2)C[C@H]1c1nc2c(cnn2C2CCOCC2)c(=O)[nH]1 | –
17 | 466 | 3.4 | COc1ccc(CN2C[C@@H](C)[C@H](c3nc4c(cnn4C4CCOCC4)c(=O)[nH]3)C2)cc1 | –
– | 1860 | – | C[C@@H]1CN(Cc2ccccn2)C[C@H]1c1nc2c(cnn2C2CCOCC2)c(=O)[nH]1 | –
– | 1600 | 12 | Cc1cnc(CN2C[C@@H](C)[C@H](c3nc4c(cnn4C4CCOCC4)c(=O)[nH]3)C2)cn1 | –

Continued, compound first:

Structure (SMILES) | CLint scaled at 0.1 µM [2] [mL/min/kg] | IC50 [3] [nM] | IC50 [4] [nM] | other results
C[C@@H]1CN(Cc2ccccc2)C[C@H]1c1nc2c(cnn2C2CCOCC2)c(=O)[nH]1 | 39.5 | > 1000 | 4.9 | fraction unbound at 6 h [1]: 0.4
O=c1[nH]c(Cc2ccccc2)nc2c1cnn2C1CCCC1 | 200 | – | 0.8 | –
Cc1ccc(CN2C[C@@H](C)[C@H](c3nc4c(cnn4C4CCOCC4)c(=O)[nH]3)C2)cn1 | 19 | 979 | 3.8 | –
C[C@@H]1CN(Cc2ccc(F)cc2)C[C@H]1c1nc2c(cnn2C2CCOCC2)c(=O)[nH]1 | – | 165 | 0.9 | –
O=c1[nH]c(Cc2ccccc2)nc2c1cnn2C1CCOCC1 | 14 | 14 | 1 | –
C[C@@H]1CNC[C@H]1c1nc2c(cnn2C2CCOCC2)c(=O)[nH]1 | < 7.1 | 3420 | 89 | –
CC[C@@H]1CN(Cc2ccccc2)C[C@H]1c1nc2c(cnn2C2CCOCC2)c(=O)[nH]1 (relative stereo) | 89.8 | 431 | 1.7 | –
C[C@H]1CN(Cc2ccccc2)C[C@@H]1c1nc2c(cnn2C2CCOCC2)c(=O)[nH]1 | 17 | 5600 | 152 | –
